Assay results reported in ChEMBL document CHEMBL3751740, “New MKLP-2 inhibitors in the paprotrain series: Design, synthesis and biological evaluations” (Bioorg Med Chem, 2016).
pIC50: −log10 of the molar value. Active and inactive are the calls of the source. The rule behind the calls is not given here.

Tests used:
[1] = target: T1, Kinesin-like protein KIF20A (Homo sapiens, UniProt O95235); experiment: Inhibition of microtubule-stimulated N-terminal MKLP-2 (56 to 505 residues) ATPase activity isolated from human hepatocellular carcinoma cells by pyruvate kinase/lactate dehydrogenase enzyme linked assay
T1 sequence (O95235 whole entry): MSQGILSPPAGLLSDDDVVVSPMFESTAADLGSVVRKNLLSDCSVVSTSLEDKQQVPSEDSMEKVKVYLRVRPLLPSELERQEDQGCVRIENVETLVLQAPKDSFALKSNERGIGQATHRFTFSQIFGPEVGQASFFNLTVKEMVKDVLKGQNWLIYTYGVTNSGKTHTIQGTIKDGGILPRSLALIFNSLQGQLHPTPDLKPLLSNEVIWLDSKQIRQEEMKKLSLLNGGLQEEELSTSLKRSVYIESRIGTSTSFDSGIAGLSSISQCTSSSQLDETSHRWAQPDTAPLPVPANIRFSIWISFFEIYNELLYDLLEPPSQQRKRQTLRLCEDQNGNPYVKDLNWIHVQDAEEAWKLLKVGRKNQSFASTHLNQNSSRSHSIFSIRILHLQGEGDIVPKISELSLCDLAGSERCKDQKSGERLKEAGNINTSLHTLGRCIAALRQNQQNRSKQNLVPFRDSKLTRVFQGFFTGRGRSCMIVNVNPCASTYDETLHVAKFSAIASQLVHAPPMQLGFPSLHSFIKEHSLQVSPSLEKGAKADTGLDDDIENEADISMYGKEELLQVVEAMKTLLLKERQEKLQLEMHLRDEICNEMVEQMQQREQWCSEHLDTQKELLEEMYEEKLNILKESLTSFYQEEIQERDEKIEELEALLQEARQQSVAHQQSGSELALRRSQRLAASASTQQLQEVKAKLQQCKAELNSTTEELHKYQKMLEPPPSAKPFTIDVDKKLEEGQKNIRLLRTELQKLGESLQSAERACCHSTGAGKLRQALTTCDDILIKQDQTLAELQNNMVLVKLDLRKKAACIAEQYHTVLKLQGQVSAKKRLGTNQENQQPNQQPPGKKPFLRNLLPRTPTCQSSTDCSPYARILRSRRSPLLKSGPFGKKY

Ovis aries [2] = organism: Ovis aries; experiment: (§1) Inhibition of sheep brain tubulin polymerization by UV spectrophotometric analysis; design: concentration or dose not given beside the values
In short: (§2)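 Tubulin purified from sheep brain by two assembly/disassembly cycles, about 2–3 mg/mL in 0.1 M MES, 0.5 mM MgCl2, 1 mM EGTA, 1 mM GTP, pH 6.6. Compound in DMSO added at 0 °C, then moved to a 37 °C thermostated cell. Assembly followed by turbidity at 350 nm for a few min.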

[3] = as §1; design: species or system Ovis aries; in short: as §2
Ovis aries [4] = organism: Ovis aries; experiment: Induction of sheep brain microtubule disassembly by UV spectrophotometric analysis
In short: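 Sheep brain tubulin, purified by two assembly/disassembly cycles and held in MES buffer with GTP at pH 6.6, was polymerized at 37 °C for 10 min. Compound was then added to the MTs at 0 °C and depolymerization was followed over the next few minutes by turbidity at 350 nm.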

KB [5] = experiment: Growth inhibition of human KB cells at 1 uM after 72 hrs by MTS assay; format: functional; conditions: for inhibition of growth at 1 µM: read-out: GI
In short: (§3)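 KB cells were grown in DMEM with 25 mM glucose and 10% FCS at 37 °C, 5% CO2, and seeded at 500 cells/well. 24 h later, compound in DMSO (1% final) was added at 10 µM or 1 µM for 72 h; controls received DMSO alone. Runs were in duplicate. Viable cells were read with MTS at 490 nm.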

[6] = target: T1, Kinesin-like protein KIF20A; experiment: Inhibition of N-terminal MKLP2 (56 to 505 residues) ATPase basal activity isolated from human hepatocellular carcinoma cells by pyruvate kinase/lactate dehydrogenase enzyme linked assay
KB [7] = experiment: Growth inhibition of human KB cells at 10 uM after 72 hrs by MTS assay; format: functional; conditions: for inhibition of growth at 10 µM: read-out: GI; in short: as §3
Ovis aries [8] = organism: Ovis aries; experiment: Inhibition of sheep brain microtubule disassembly by UV spectrophotometric analysis; design: concentration or dose not given beside the values

| Structure (SMILES) | IC50 [1] | inhibition (Ovis aries [2]; concentration not given here) | pIC50 [3] | Activity (Ovis aries [4]) | inhibition of growth at 1 µM (KB [5]) | IC50 [6] | inhibition of growth at 10 µM (KB [7]) | inhibition (Ovis aries [2]) | growth inhibition (GI) (KB [5]) | Activity (Ovis aries [8]) | growth inhibition (GI) (KB [7]) |
| --- | --- | --- | --- | --- | --- | --- | --- | --- | --- | --- | --- |
| N#C/C(=C\c1cccnc1)c1c(-c2ccsc2)[nH]c2ccccc12 | Not Active | 70% | 5.04 | inactive | 12% | Not Active | 99% |  |  |  |  |
| COc1ccc2[nH]c(C)c(/C(C#N)=C/c3cccnc3)c2c1 |  |  |  | inactive |  |  | 69% | inactive |  |  |  |
| COc1cccc2c(/C(C#N)=C/c3cccnc3)c[nH]c12 | Not Active |  |  | inactive |  | Not Active | 85% | inactive | inactive |  |  |
| N#C/C(=C\c1cccnc1)c1c(-c2ccccc2)[nH]c2ccccc12 | Not Active | 33% |  |  |  | Not Active | 93% |  | inactive | 13% |  |
| COc1ccc2[nH]cc(/C(=C/C#N)Cc3cccnc3)c2c1 | Not Active | 33% |  | inactive |  | Not Active |  |  |  |  | inactive |
| COc1cc(OC)c(/C=C(\C#N)c2c[nH]c3ccccc23)c(OC)c1 | Not Active |  |  |  |  | Not Active | 83% | inactive | inactive | 13% |  |
| COc1cc(/C=C(\C#N)c2c[nH]c3ccccc23)cc(OC)c1OC | Not Active |  |  | inactive | 6% | Not Active | 81% | inactive |  |  |  |
| N#C/C(=C\c1cccc(Cl)c1)c1c[nH]c2ccccc12 |  |  |  | inactive | 19% |  | 94% | inactive |  |  |  |
| COc1ccc2[nH]cc(C(C#N)c3cccnc3)c2c1 (centres undefined) | Not Active |  |  | inactive |  | Not Active | 45% | inactive |  |  |  |
| N#C/C(=C\c1ccc(Cl)cc1)c1c[nH]c2ccccc12 |  | 13% |  | inactive |  |  | 78% |  |  |  |  |
| COc1ccc2[nH]cc(C(=O)/C(C#N)=C/c3cccnc3)c2c1 | Not Active |  |  |  |  | Not Active | 27% | inactive |  | 14% |  |
| COc1ccc2[nH]cc(/C(C#N)=C/C=C/c3cccnc3)c2c1 | Not Active | 11% |  | inactive |  | Not Active | 10% |  |  |  |  |
| COc1cccc(/C=C(\C#N)c2c[nH]c3ccccc23)c1OC | Not Active |  |  | inactive | 2% | Not Active | 100% | inactive |  |  |  |
| COc1cc(/C=C(\C#N)c2c[nH]c3ccccc23)cc(OC)c1 |  | 31% |  |  | 31% |  | 96% |  |  | 11% |  |
| N#C/C(=C\c1c[nH]c2ccccc12)c1cccnc1 |  | 45% |  | inactive |  |  | 23% |  |  |  |  |
| COc1ccc2c(c1)c(/C(C#N)=C/c1cccnc1)cn2C(C)=O | Not Active |  |  | inactive |  | Not Active | 74% | inactive |  |  |  |
| COc1cc(/C=C(\C#N)c2c[nH]c3ccccc23)cc(OC)c1O | Not Active | 22% |  |  | 59% | Not Active | 95% |  |  | 47% |  |
| CSc1ccc(/C=C(\C#N)c2c[nH]c3ccccc23)cc1 | Not Active |  |  | inactive |  | Not Active | 98% | inactive | inactive |  |  |
| N#C/C(=C\c1cccnc1)c1c[nH]c2ncccc12 |  | 19% |  | inactive | 29% |  | 100% |  |  |  |  |
| COc1cc(OC)c(OC)cc1/C=C(\C#N)c1c[nH]c2ccccc12 | Not Active | 32% |  | inactive | 40% | Not Active | 100% |  |  |  |  |
| N#C/C(=C\c1ccc(F)cc1)c1c[nH]c2ccccc12 |  | 22% |  | inactive |  |  | 84% |  | inactive |  |  |
| COc1ccc(/C=C(\C#N)c2c[nH]c3ccccc23)cc1OC | Not Active | 62% | 4.70 | inactive | 25% | Not Active | 99% |  |  |  |  |
| COc1cccc(/C=C(\C#N)c2c[nH]c3ccccc23)c1 | Not Active | 37% |  |  |  | Not Active | 89% |  | inactive | 38% |  |
| N#C/C(=C\c1ccc(C(F)(F)F)cc1)c1c[nH]c2ccccc12 | Not Active | 57% |  | inactive |  | Not Active | 87% |  | inactive |  |  |
| COc1ccc(/C=C(\C#N)c2c[nH]c3ccccc23)c(OC)c1 | Not Active | 76% | 4.92 | inactive | 35% | Not Active | 99% |  |  |  |  |
| N#CC(Cc1cccnc1)c1c[nH]c2ccccc12 (centres undefined) |  | 16% |  |  |  |  | 5% |  |  | 21% |  |
